Laboratory results published in ChEMBL document CHEMBL3286189, “Discovery and SAR studies of a novel class of cytotoxic 1,4-disubstituted piperidines via Ugi reaction” (Eur J Med Chem, 2014).

Tests used:
CCRF-CEM [1] = assay: Cytostatic activity against human CEM cells assessed as inhibition of cell proliferation after 72 hrs by coulter counting analysis; type: functional, cell-based; settings: Homo sapiens, CCRF-CEM, 72 h
Procedure, shortened: (§1)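 Anti-proliferative screen in murine leukemia L1210, human T-lymphocyte CEM and human cervix carcinoma HeLa cultures. The value reported is the IC50, the concentration that inhibits cell proliferation by 50%.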

HeLa = assay: Cytostatic activity against human HeLa cells assessed as inhibition of cell proliferation after 72 hrs by coulter counting analysis; type: functional, cell-based; settings: Homo sapiens, HeLa, 72 h; procedure, shortened: as §1
Huh-7 = assay: Cytostatic activity against human HuH7 cells assessed as inhibition of cell proliferation after 96 hrs by coulter counting analysis; type: functional, cell-based; settings: Huh-7, 96 h
Procedure, shortened: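 Anti-proliferative testing extended to human kidney Caki-1 and human liver Huh-7 tumour cells. The value reported is the IC50, the concentration that inhibits tumour cell growth by 50%.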

CCRF-CEM [2] = assay: Anticancer activity against human CCRF-CEM cells; type: functional
Procedure, shortened: (§2)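 Values come from the NCI 60-cell-line human tumour panel, run on a single analog. Cytostatic and cytotoxic responses were read for each cell line across graded molar concentrations of that compound.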

HL-60 = assay: Anticancer activity against human HL60 (TB) cells; type: functional
Procedure, shortened: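 Run within the broad NCI-60 human tumour cell line panel screen of the National Cancer Institute.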

K562 = assay: Anticancer activity against human K562 cells; type: functional; procedure, shortened: as §2
RPMI-8226 = assay: Anticancer activity against human RPMI8226 cells; type: functional; procedure, shortened: as §2
A549 = assay: Anticancer activity against human A549/ATCC cells; type: functional; procedure, shortened: as §2
[3] = Anticancer activity against human HOP92 cells; type: functional; procedure, shortened: as §2
NCI-H226 = assay: Anticancer activity against human NCI-H226 cells; type: functional; procedure, shortened: as §2
NCI-H23 = assay: Anticancer activity against human NCI-H23 cells; type: functional; procedure, shortened: as §2
NCI-H322M = assay: Anticancer activity against human NCI-H322M cells; type: functional; procedure, shortened: as §2
NCI-H522 = assay: Anticancer activity against human NCI-H522 cells; type: functional; procedure, shortened: as §2
COLO 205 = assay: Anticancer activity against human COLO205 cells; type: functional; procedure, shortened: as §2
SW-620 = assay: Anticancer activity against human SW620 cells; type: functional; procedure, shortened: as §2
SF-268 = assay: Anticancer activity against human SF268 cells; type: functional; procedure, shortened: as §2
SNB-19 = assay: Anticancer activity against human SNB19 cells; type: functional; procedure, shortened: as §2
SNB-75 = assay: Anticancer activity against human SNB75 cells; type: functional; procedure, shortened: as §2
U-251 = assay: Anticancer activity against human U251 cells; type: functional; procedure, shortened: as §2
[4] = Anticancer activity against human LOXIMVI cells; type: functional; settings: LOX IMVI; procedure, shortened: as §2
Malme-3M = assay: Anticancer activity against human MALME-3M cells; type: functional; procedure, shortened: as §2
M14 = assay: Anticancer activity against human M14 cells; type: functional; procedure, shortened: as §2
MDA-MB-435 = assay: Anticancer activity against human MDA-MB-435 cells; type: functional; procedure, shortened: as §2
[5] = Anticancer activity against human UACC257 cells; type: functional
Procedure, shortened: (§3)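 Assayed in the NCI Cancer-60 human tumour cell line panel, with activity read across several log-step concentrations.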

[6] = Anticancer activity against human UACC62 cells; type: functional; procedure, shortened: as §3
[7] = Anticancer activity against human OVCAR8 cells; type: functional; procedure, shortened: as §2
NCI/ADR-RES = assay: Anticancer activity against human NCI/ADR-RES cells; type: functional; procedure, shortened: as §2
SK-OV-3 = assay: Anticancer activity against human SKOV3 cells; type: functional; procedure, shortened: as §2
A498 = assay: Anticancer activity against human A498 cells; type: functional; procedure, shortened: as §2
CAKI-1 = assay: Anticancer activity against human Caki1 cells; type: functional
[8] = Anticancer activity against human RXF393 cells; type: functional; procedure, shortened: as §2
SN12C = assay: Anticancer activity against human SN12C cells; type: functional; procedure, shortened: as §2
TK-10 = assay: Anticancer activity against human TK10 cells; type: functional; procedure, shortened: as §2
[9] = Anticancer activity against human UO31 cells; type: functional; procedure, shortened: as §3
MCF7 = assay: Anticancer activity against human MCF7 cells; type: functional; procedure, shortened: as §2
MDA-MB-231 = assay: Anticancer activity against human MDA-MB-231/ATCC cells; type: functional; procedure, shortened: as §2
[10] = Anticancer activity against human Hs 578T cells; type: functional; procedure, shortened: as §2
[11] = Anticancer activity against human BT549 cells; type: functional; procedure, shortened: as §2
T47D = assay: Anticancer activity against human T47D cells; type: functional; procedure, shortened: as §2
MDA-MB-468 = assay: Anticancer activity against human MDA-MB-468 cells; type: functional; procedure, shortened: as §2
[12] = read-out: pLC50 (the source's name) (converted)

For `CC(C)(C)OC(=O)N[C@@H](Cc1ccccc1)C(=O)N(Cc1ccccc1)C1(C(=O)NCc2ccccc2)CCN(Cc2ccccc2)CC1`, the IC50 (CCRF-CEM [1]) was 4.4 µM, the IC50 (HeLa) was 4.2 µM and the IC50 (Huh-7) was 6.4 µM. For the same compound, the GI50 (CCRF-CEM [2]) was 3.31 µM, the CC50 (CCRF-CEM [2]; [12]) was > 100 µM and the TGI (CCRF-CEM [2]; read-out: pTGI) was > 100 µM. The GI50 (HL-60) was 2.51 µM, the CC50 (HL-60; [12]) was > 100 µM and the TGI (HL-60; read-out: pTGI (converted)) was 6.17 µM. The GI50 (K562) was 3.39 µM, the CC50 (K562; [12]) was > 100 µM and the TGI (K562; read-out: pTGI) was > 100 µM. The GI50 (RPMI-8226) was 2.19 µM, the CC50 (RPMI-8226; [12]) was > 100 µM and the TGI (RPMI-8226; read-out: pTGI (converted)) was 6.92 µM. The GI50 (A549) was 3.89 µM, the CC50 (A549; [12]) was > 100 µM and the TGI (A549; read-out: pTGI) was > 100 µM. For the same compound, the GI50 ([3]; HOP-92) was 1.45 µM, the CC50 ([3]; HOP-92, read-out: pLC50 (the source's name) (converted)) was > 100 µM and the TGI ([3]; HOP-92, read-out: pTGI (converted)) was 5.37 µM. For the same compound, the GI50 (NCI-H226) was 3.24 µM, the CC50 (NCI-H226; [12]) was > 100 µM and the TGI (NCI-H226; read-out: pTGI) was > 100 µM. The GI50 (NCI-H23) was 5.62 µM, the CC50 (NCI-H23; [12]) was > 100 µM and the TGI (NCI-H23; read-out: pTGI) was > 100 µM. The GI50 (NCI-H322M) was 9.33 µM, the CC50 (NCI-H322M; [12]) was > 100 µM and the TGI (NCI-H322M; read-out: pTGI) was > 100 µM. For the same compound, the GI50 (NCI-H522) was 3.98 µM, the CC50 (NCI-H522; [12]) was > 100 µM and the TGI (NCI-H522; read-out: pTGI) was > 100 µM. It also gave a GI50 (COLO 205) of 1.66 µM, a CC50 (COLO 205; [12]) of 6.61 µM and a TGI (COLO 205; read-out: pTGI (converted)) of 3.31 µM. For the same compound, the GI50 (SW-620) was 3.47 µM, the CC50 (SW-620; [12]) was > 100 µM and the TGI (SW-620; read-out: pTGI) was > 100 µM. For the same compound, the GI50 (SF-268) was 4.9 µM, the CC50 (SF-268; [12]) was > 100 µM and the TGI (SF-268; read-out: pTGI) was > 100 µM. For the same compound, the GI50 (SNB-19) was 5.25 µM, the CC50 (SNB-19; [12]) was > 100 µM and the TGI (SNB-19; read-out: pTGI) was > 100 µM. The GI50 (SNB-75) was 2.95 µM, the CC50 (SNB-75; [12]) was > 100 µM and the TGI (SNB-75; read-out: pTGI) was > 100 µM. For the same compound, the GI50 (U-251) was 3.16 µM, the CC50 (U-251; [12]) was > 100 µM and the TGI (U-251; read-out: pTGI) was > 100 µM. For the same compound, the GI50 [4] was 3.63 µM, the CC50 [4, 12] was > 100 µM and the TGI ([4]; read-out: pTGI (converted)) was 21.4 µM. For the same compound, the GI50 (Malme-3M) was 3.02 µM, the CC50 (Malme-3M; [12]) was > 100 µM and the TGI (Malme-3M; read-out: pTGI (converted)) was 10 µM. The GI50 (M14) was 2.63 µM, the CC50 (M14; [12]) was > 100 µM and the TGI (M14; read-out: pTGI (converted)) was 44.7 µM. For the same compound, the GI50 (MDA-MB-435) was 3.02 µM, the CC50 (MDA-MB-435; [12]) was > 100 µM and the TGI (MDA-MB-435; read-out: pTGI) was > 100 µM. The GI50 ([5]; UACC-257) was 2.57 µM, the CC50 ([5]; UACC-257, read-out: pLC50 (the source's name) (converted)) was > 100 µM and the TGI ([5]; UACC-257, read-out: pTGI) was > 100 µM. The GI50 ([6]; UACC-62) was 2.51 µM, the CC50 ([6]; UACC-62, read-out: pLC50 (the source's name) (converted)) was > 100 µM and the TGI ([6]; UACC-62, read-out: pTGI (converted)) was 7.94 µM. The GI50 ([7]; OVCAR-8) was 3.47 µM, the CC50 ([7]; OVCAR-8, read-out: pLC50 (the source's name) (converted)) was > 100 µM and the TGI ([7]; OVCAR-8, read-out: pTGI) was > 100 µM. The GI50 (NCI/ADR-RES) was 2.88 µM, the CC50 (NCI/ADR-RES; [12]) was > 100 µM and the TGI (NCI/ADR-RES; read-out: pTGI (converted)) was 46.8 µM. For the same compound, the GI50 (SK-OV-3) was 3.02 µM, the CC50 (SK-OV-3; [12]) was > 100 µM and the TGI (SK-OV-3; read-out: pTGI) was > 100 µM. The GI50 (A498) was 1.45 µM, the CC50 (A498; [12]) was > 100 µM and the TGI (A498; read-out: pTGI (converted)) was 6.31 µM. For the same compound, the GI50 (CAKI-1) was 2.34 µM, the CC50 (CAKI-1; [12]) was > 100 µM and the TGI (CAKI-1; read-out: pTGI) was > 100 µM. For the same compound, the GI50 ([8]; RXF 393) was 3.09 µM, the CC50 ([8]; RXF 393, read-out: pLC50 (the source's name) (converted)) was > 100 µM and the TGI ([8]; RXF 393, read-out: pTGI) was > 100 µM. The GI50 (SN12C) was 3.47 µM, the CC50 (SN12C; [12]) was > 100 µM and the TGI (SN12C; read-out: pTGI) was > 100 µM. For the same compound, the GI50 (TK-10) was 3.16 µM, the CC50 (TK-10; [12]) was > 100 µM and the TGI (TK-10; read-out: pTGI (converted)) was 70.8 µM. For the same compound, the GI50 ([9]; UO-31) was 2.14 µM, the CC50 ([9]; UO-31, read-out: pLC50 (the source's name) (converted)) was > 100 µM and the TGI ([9]; UO-31, read-out: pTGI) was > 100 µM. For the same compound, the GI50 (MCF7) was 2.82 µM, the CC50 (MCF7; [12]) was > 100 µM and the TGI (MCF7; read-out: pTGI (converted)) was 19.1 µM. For the same compound, the GI50 (MDA-MB-231) was 3.02 µM, the CC50 (MDA-MB-231; [12]) was > 100 µM and the TGI (MDA-MB-231; read-out: pTGI (converted)) was 79.4 µM. The GI50 [10] was 4.27 µM, the CC50 [10, 12] was > 100 µM and the TGI ([10]; read-out: pTGI) was > 100 µM. For the same compound, the GI50 ([11]; BT-549) was 2.09 µM, the CC50 ([11]; BT-549, read-out: pLC50 (the source's name) (converted)) was > 100 µM and the TGI ([11]; BT-549, read-out: pTGI (converted)) was 7.94 µM. For the same compound, the GI50 (T47D) was 2.88 µM, the CC50 (T47D; [12]) was > 100 µM and the TGI (T47D; read-out: pTGI) was > 100 µM. The GI50 (MDA-MB-468) was 1.62 µM, the CC50 (MDA-MB-468; [12]) was > 100 µM and the TGI (MDA-MB-468; read-out: pTGI (converted)) was 5.89 µM.
